Assay results reported in ChEMBL document CHEMBL1125014, “Synthesis and structure-activity relationships of new 9-N-alkyl derivatives of 9(S)-erythromycylamine” (1990).
Values after ≈ are worked out from the molar mass of the structure shown.

Legend:
Staphylococcus aureus [1] = experiment: MIC value measured against staphylococcus aureus X1; type: functional
Streptococcus pneumoniae [2] = experiment: MIC value measured against streptococcus pneumoniae Park1; type: functional
Streptococcus pyogenes [3] = experiment: MIC value measured against streptococcus pyogenes C203; type: functional
Haemophilus influenzae [4] = experiment: MIC value was measured against haemophilus influenzae.; type: functional
Outline: (§1)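 Susceptibility determined by standard agar-dilution method against a panel of bacterial strains.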

Streptococcus pyogenes [5] = experiment: Effective dose against mice infected with streptococcus pyogenes after peroral administration (in vivo); type: functional; details: in Mus musculus, po
Staphylococcus aureus [6] = experiment: Effective dose against mice infected with Staphylococcus aureus after peroral administration (in vivo); type: functional; details: in Mus musculus, po
[7] = tested on: Staphylococcus epidermidis; experiment: MIC value was measured against staphylococcus epidermidis.; type: functional; outline: as §1
Streptococcus pneumoniae [8] = experiment: Effective dose against mice infected with streptococcus pneumoniae after peroral administration (in vivo); type: functional; details: in Mus musculus, po
Haemophilus influenzae [9] = experiment: MIC value was measured against haemophilus influenzae CL; type: functional
Enterococcus faecalis = experiment: MIC value was measured against streptococcus faecalis X66; type: functional; outline: as §1
Streptococcus pneumoniae [10] = experiment: MIC value was measured against streptococcus pneumoniae park1
[11] = tested on: Staphylococcus epidermidis; experiment: microbe, parasite or virus in culture; type: functional
Streptococcus pneumoniae [12] = experiment: MIC value was measured against streptococcus pneumoniae park1; type: functional; outline: as §1
[13] = tested on: Staphylococcus epidermidis; experiment: MIC value was measured against staphylococcus epidermidis 222; type: functional; outline: as §1
Mus musculus [14] = experiment: ED50 value was measured against streptococcus pyogenes after sc administration in mice (in vivo, in experiment 2); type: functional
Outline: (§2)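 Infected mice were dosed orally or subcutaneously at 1 and 5 h postinfection, 0.25 mL of antibiotic solution in 10% aqueous ethanol per dose. Tartaric acid was added where needed for solubility. Several dose concentrations were tested to give the ED50.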

Mus musculus [15] = experiment: ED50 value was measured against streptococcus pyogenes after po administration in mice (in vivo, in experiment 2); type: functional; outline: as §2
Mus musculus [16] = experiment: ED50 value was measured against staphylococcus aureus after po administration in mice (in vivo, in experiment 2); type: functional; outline: as §2
Mus musculus [17] = experiment: ED50 value was measured against streptococcus pneumoniae after sc administration in mice (in vivo, in experiment 2); type: functional; outline: as §2
Mus musculus [18] = experiment: ED50 value was measured against staphylococcus aureus after sc administration in mice (in vivo, in experiment 2); type: functional; outline: as §2
Mus musculus [19] = experiment: ED50 value was measured against streptococcus pneumoniae after po administration in mice (in vivo, in experiment 2); type: functional; outline: as §2
Mus musculus [20] = experiment: ED50 value was measured against streptococcus pyogenes after sc administration in mice (in vivo, in experiment 1); type: functional; outline: as §2
Mus musculus [21] = experiment: ED50 value was measured against streptococcus pneumoniae after sc administration in mice (in vivo, in experiment 1); type: functional; outline: as §2
Mus musculus [22] = experiment: ED50 value was measured against streptococcus pneumoniae after po administration in mice (in vivo, in experiment 1); type: functional; outline: as §2
Mus musculus [23] = experiment: ED50 value was measured against staphylococcus aureus after sc administration in mice (in vivo, in experiment 1); type: functional; outline: as §2
Mus musculus [24] = experiment: ED50 value was measured against streptococcus pyogenes after po administration in mice (in vivo, in experiment 1); type: functional; outline: as §2
Mus musculus [25] = experiment: ED50 value was measured against staphylococcus aureus infection in mice (in vivo, in experiment 1); type: functional; outline: as §2
Mus musculus [26] = experiment: ED50 value was measured against streptococcus pneumoniae after po administration in mice (in vivo, in experiment 3); type: functional; outline: as §2
Mus musculus [27] = experiment: ED50 value was measured against staphylococcus aureus after sc administration in mice (in vivo, in experiment 3); type: functional; outline: as §2
Mus musculus [28] = experiment: ED50 value was measured against streptococcus pneumoniae after sc administration in mice (in vivo, in experiment 3); type: functional; outline: as §2
Mus musculus [29] = experiment: ED50 value was measured against streptococcus pyogenes after po administration in mice (in vivo, in experiment 3); type: functional; outline: as §2
Mus musculus [30] = experiment: ED50 value was measured against streptococcus pyogenes after sc administration in mice (in vivo, in experiment 3); type: functional; outline: as §2
Mus musculus [31] = experiment: ED50 value was measured against staphylococcus aureus after po administration in mice (in vivo, in experiment 3); type: functional; outline: as §2
Mus musculus [32] = experiment: ED50 value was measured against streptococcus pneumoniae after po administration in mice in vivo, in experiment 3); type: functional; outline: as §2
Mus musculus [33] = experiment: ED50 value was measured against staphylococcus aureus after sc administration in mice in vivo, in experiment 3); type: functional; outline: as §2
Mus musculus [34] = experiment: ED50 value was measured against staphylococcus aureus after po administration in mice in vivo, in experiment 3); type: functional; outline: as §2
Mus musculus [35] = experiment: ED50 value was measured against streptococcus pyogenes after sc administration in mice in vivo, in experiment 3); type: functional; outline: as §2
Mus musculus [36] = experiment: ED50 value was measured against streptococcus pneumoniae after sc administration in mice in vivo, in experiment 3); type: functional; outline: as §2

Work on `CCC(CC)CN[C@@H]1[C@H](C)[C@@H](O)[C@](C)(O)[C@@H](CC)OC(=O)[C@H](C)[C@@H](OC2CC(C)(OC)C(O)C(C)O2)[C@H](C)[C@@H](OC2OC(C)CC(N(C)C)C2O)[C@](C)(O)C[C@H]1C` (some centres undefined) yielded an MIC (Staphylococcus aureus [1]) of 0.5 µg/mL (≈ 0.61 µM), an MIC (Streptococcus pneumoniae [2]) of 0.015 µg/mL (≈ 0.0183 µM) and an MIC (Streptococcus pyogenes [3]) of 0.015 µg/mL (≈ 0.0183 µM). For the same compound, the MIC (Haemophilus influenzae [4]) was 2 µg/mL (≈ 2.44 µM), the ED50 (Streptococcus pyogenes [5]) was 10 mg/kg and the ED50 (Staphylococcus aureus [6]) was 22 mg/kg. The MIC [7] was 0.5 µg/mL (≈ 0.61 µM), the ED50 (Streptococcus pneumoniae [8]) was 17 mg/kg and the MIC (Haemophilus influenzae [9]) was 2 µg/mL (≈ 2.44 µM).
For `CC[C@H]1OC(=O)[C@H](C)[C@@H](OC2CC(C)(OC)C(O)C(C)O2)[C@H](C)[C@@H](OC2OC(C)CC(N(C)C)C2O)[C@](C)(O)C[C@@H](C)[C@H](NCC2CC=CCC2)[C@H](C)[C@@H](O)[C@]1(C)O` (some centres undefined), the MIC (Staphylococcus aureus [1]) was 1 µg/mL (≈ 1.21 µM), the MIC (Streptococcus pyogenes [3]) was 0.06 µg/mL (≈ 0.0724 µM) and the MIC (Enterococcus faecalis) was 0.25 µg/mL (≈ 0.302 µM). For the same compound, the ED50 (Streptococcus pyogenes [5]) was 15 mg/kg, the ED50 (Staphylococcus aureus [6]) was 20 mg/kg and the MIC (Streptococcus pneumoniae [10]) was 0.008 µg/mL (≈ 0.00965 µM). It also gave an ED50 (Streptococcus pneumoniae [8]) of 9 mg/kg, an MIC [11] of 0.25 µg/mL (≈ 0.302 µM) and an MIC (Haemophilus influenzae [9]) of 4 µg/mL (≈ 4.82 µM).
`CCCN1C(C)O[C@@H]2[C@@H](C)[C@@H]1[C@H](C)C[C@@](C)(O)[C@H](OC1OC(C)CC(N(C)C)C1O)[C@@H](C)[C@H](OC1CC(C)(OC)C(O)C(C)O1)[C@@H](C)C(=O)O[C@H](CC)[C@@]2(C)O` (some centres undefined) gave an MIC (Staphylococcus aureus [1]) of 1 µg/mL (≈ 1.25 µM), an MIC (Streptococcus pneumoniae [12]) of 0.015 µg/mL (≈ 0.0187 µM) and an MIC (Streptococcus pyogenes [3]) of 0.06 µg/mL (≈ 0.0747 µM). The MIC (Enterococcus faecalis) was 0.25 µg/mL (≈ 0.311 µM), the MIC [13] was 0.25 µg/mL (≈ 0.311 µM) and the MIC (Haemophilus influenzae [9]) was 1 µg/mL (≈ 1.25 µM).
With `CC[C@H]1OC(=O)[C@H](C)[C@@H](OC2CC(C)(OC)C(O)C(C)O2)[C@H](C)[C@@H](OC2OC(C)CC(N(C)C)C2O)[C@](C)(O)C[C@@H](C)[C@H](NCCCOC)[C@H](C)[C@@H](O)[C@]1(C)O` (some centres undefined) the MIC (Staphylococcus aureus [1]) was 0.5 µg/mL (≈ 0.62 µM), the MIC (Streptococcus pneumoniae [2]) was 0.03 µg/mL (≈ 0.0372 µM) and the ED50 (Mus musculus [14]) was 2.1 mg/kg. It also gave an ED50 (Mus musculus [15]) of 19 mg/kg, an MIC (Streptococcus pyogenes [3]) of 0.06 µg/mL (≈ 0.0743 µM) and an ED50 (Mus musculus [16]) of 36 mg/kg. The MIC (Haemophilus influenzae [4]) was 0.5 µg/mL (≈ 0.62 µM), the ED50 (Streptococcus pyogenes [5]) was 14 mg/kg and the ED50 (Staphylococcus aureus [6]) was 16 mg/kg. For the same compound, the ED50 (Mus musculus [17]) was 8.3 mg/kg, the ED50 (Mus musculus [18]) was 3.7 mg/kg and the ED50 (Streptococcus pneumoniae [8]) was 16 mg/kg. For the same compound, the MIC [11] was 0.5 µg/mL (≈ 0.62 µM), the MIC (Haemophilus influenzae [9]) was 0.5 µg/mL (≈ 0.62 µM) and the ED50 (Mus musculus [19]) was 17 mg/kg.
Work on `CC[C@H]1OC(=O)[C@H](C)[C@@H](OC2CC(C)(OC)C(O)C(C)O2)[C@H](C)[C@@H](OC2OC(C)CC(N(C)C)C2O)[C@](C)(O)C[C@@H](C)[C@H](NCCOCCOC)[C@H](C)[C@@H](O)[C@]1(C)O` (some centres undefined) yielded an MIC (Staphylococcus aureus [1]) of 1 µg/mL (≈ 1.19 µM), an ED50 (Mus musculus [20]) of 5.3 mg/kg and an ED50 (Mus musculus [21]) of 1.4 mg/kg. For the same compound, the MIC (Streptococcus pneumoniae [2]) was 0.015 µg/mL (≈ 0.0179 µM), the ED50 (Mus musculus [22]) was 43 mg/kg and the MIC (Streptococcus pyogenes [3]) was 0.12 µg/mL (≈ 0.143 µM). It also gave an MIC (Haemophilus influenzae [4]) of 2 µg/mL (≈ 2.39 µM), an ED50 (Streptococcus pyogenes [5]) of 27 mg/kg and an ED50 (Staphylococcus aureus [6]) of 22 mg/kg. It also gave an ED50 (Mus musculus [23]) of 3.8 mg/kg, an ED50 (Mus musculus [24]) of 37 mg/kg and an ED50 (Mus musculus [25]) of 78 mg/kg. It also gave an ED50 (Streptococcus pneumoniae [8]) of 23 mg/kg, an MIC [11] of 1 µg/mL (≈ 1.19 µM) and an MIC (Haemophilus influenzae [9]) of 2 µg/mL (≈ 2.39 µM).
`CCC1N[C@@H]2[C@H](C)[C@@H](O1)[C@](C)(O)[C@@H](CC)OC(=O)[C@H](C)[C@@H](OC1CC(C)(OC)C(O)C(C)O1)[C@H](C)[C@@H](OC1OC(C)CC(N(C)C)C1O)[C@](C)(O)C[C@H]2C` (some centres undefined) gave an MIC (Staphylococcus aureus [1]) of 0.5 µg/mL (≈ 0.645 µM), an ED50 (Mus musculus [26]) of 17 mg/kg and an ED50 (Mus musculus [27]) of 0.8 mg/kg. It also gave an MIC (Streptococcus pneumoniae [12]) of 0.12 µg/mL (≈ 0.155 µM), an ED50 (Mus musculus [28]) of less than 0.6 mg/kg and an MIC (Streptococcus pyogenes [3]) of 0.12 µg/mL (≈ 0.155 µM). It also gave an MIC (Enterococcus faecalis) of 0.5 µg/mL (≈ 0.645 µM), an ED50 (Streptococcus pyogenes [5]) of 35 mg/kg and an ED50 (Staphylococcus aureus [6]) of 34 mg/kg. The ED50 (Mus musculus [29]) was 19 mg/kg, the ED50 (Mus musculus [30]) was less than 0.6 mg/kg and the ED50 (Mus musculus [31]) was 20 mg/kg. The ED50 (Streptococcus pneumoniae [8]) was 30 mg/kg, the MIC [11] was 0.5 µg/mL (≈ 0.645 µM) and the MIC (Haemophilus influenzae [9]) was 8 µg/mL (≈ 10.3 µM).
`CC[C@H]1OC(=O)[C@H](C)[C@@H](OC2CC(C)(OC)C(O)C(C)O2)[C@H](C)[C@@H](OC2OC(C)CC(N(C)C)C2O)[C@](C)(O)C[C@@H](C)[C@@H]2NC(COCCOC)O[C@H]([C@H]2C)[C@]1(C)O` (some centres undefined) gave an MIC (Staphylococcus aureus [1]) of 0.5 µg/mL (≈ 0.599 µM), an MIC (Streptococcus pneumoniae [12]) of 0.06 µg/mL (≈ 0.0718 µM) and an ED50 (Mus musculus [32]) of 23 mg/kg. It also gave an MIC (Streptococcus pyogenes [3]) of 0.12 µg/mL (≈ 0.144 µM), an ED50 (Mus musculus [33]) of 1 mg/kg and an MIC (Enterococcus faecalis) of 0.25 µg/mL (≈ 0.299 µM). The ED50 (Streptococcus pyogenes [5]) was 43 mg/kg, the ED50 (Staphylococcus aureus [6]) was greater than 50 mg/kg and the ED50 (Mus musculus [34]) was 27 mg/kg. For the same compound, the ED50 (Mus musculus [35]) was 0.6 mg/kg, the ED50 (Mus musculus [29]) was 34 mg/kg and the ED50 (Mus musculus [36]) was less than 0.6 mg/kg. The ED50 (Streptococcus pneumoniae [8]) was 32 mg/kg, the MIC [11] was 0.5 µg/mL (≈ 0.599 µM) and the MIC (Haemophilus influenzae [9]) was 2 µg/mL (≈ 2.39 µM).
